Reference: ChEMBL document CHEMBL3286133, “Synthesis, biological evaluation and molecular docking studies of trans-indole-3-acrylamide derivatives, a new class of tubulin polymerization inhibitors” (Bioorg Med Chem, 2014)
One block for each molecule: values may come before it. Calls of active or inactive are those of the source. The calls are words filed in the database; no cut-off is given here.

Experiments:
MCF7 = experiment: Antiproliferative activity against human MCF7 cells after 48 hrs by MTT assay; type: functional, cell-based; settings: MCF7, 48 h
Method in brief: (§1)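 MTT viability assay. HL-60 and Raji were grown in RPMI-1640 and MCF7/MDA-MB-231 in DMEM, all with 10% FBS, at 37 °C under 5% CO₂. Cells were seeded at 10,000/well, held overnight in 1% FBS medium, then exposed 48 h to 0.1–125 µM. Solvent control was 0.1% DMSO. MTT was 0.5 mg/mL for 4 h, formazan was dissolved in DMSO, and absorbance read at 570 nm. Quadruplicates; IC50 taken from concentration–response curves.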

HL-60 [1] = experiment: Antiproliferative activity against human HL60 cells after 48 hrs by MTT assay; type: functional, cell-based; settings: HL-60, 48 h; method in brief: as §1
Tubulin = Tubulin (Bos taurus, UniProt Q6B856+Q862L2+Q862F3); experiment: Inhibition of bovine brain tubulin polymerization after 20 mins by spectrophotometry
HeLa [2] = experiment: Antiproliferative activity against human HeLa cells after 48 hrs by MTT assay; type: functional, cell-based
Raji = experiment: Antiproliferative activity against human Raji cells after 48 hrs by MTT assay; type: functional, cell-based; method in brief: as §1
MDA-MB-231 = experiment: Antiproliferative activity against human MDA-MB-231 cells after 48 hrs by MTT assay; type: functional, cell-based; settings: MDA-MB-231, 48 h; method in brief: as §1
Tubulin (Bos taurus) [3] = biological target: T1, Tubulin (Bos taurus) (UniProt Q6B856+Q862L2+Q862F3); experiment: Displacement of [3H]colchicine from bovine brain tubulin at 50 uM after 10 mins by liquid scintillation counting
Method in brief: (§2)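 [³H]colchicine binding in 0.1 mL. Bovine brain tubulin 1.0 µM, [³H]colchicine 5.0 µM, 1.0 M glutamate, 5% DMSO, inhibitor at 5 or 50 µM; 10 min at 37 °C. Reactions were stopped with ice-cold water and filtered through two stacked DEAE-cellulose filters, which were washed with cold water. Bound label was counted by liquid scintillation.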

HL-60 [4] = experiment: Cell cycle arrest in human HL60 cells assessed as increase in accumulation at G2/M phase for 24 hrs by flow cytometry; type: functional, cell-based
Method in brief: (§3)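 DNA-content flow cytometry. 5×10⁵ HeLa or HL-60 cells were treated 24 h at a range of concentrations. Cells were fixed in ice-cold 70% ethanol, lysed in buffer with RNase A and 0.1% Triton X-100, and stained with PI. Phase distribution was taken from DNA histograms. Means of three independent experiments.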

HL-60 [5] = experiment: Induction of apoptosis in human HL60 cells assessed as increase in number of early apoptotic cells at 1 and 10 uM by annexin-V/propidium-iodide staining based flow cytometry; type: functional, cell-based; settings: TDE = time-dependent effect
Method in brief: (§4)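 Annexin-V-FITC/PI double staining with flow cytometry on HL-60 and HeLa cells after 24 or 48 h of treatment. Excitation 488 nm; emission 525 nm (FITC) and 585 nm (PI). Early apoptotic cells scored as annexin-V+/PI−, late apoptotic as annexin-V+/PI+. Means of three independent experiments.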

HeLa [6] = experiment: Cell cycle arrest in human HeLa cells assessed as increase in accumulation at G2/M phase at 10 uM for 24 hrs by flow cytometry; type: functional; settings: in the assay text read “at 15 to 30 uM” for “at 10 uM”; method in brief: as §3
HL-60 [7] = experiment: Cell cycle arrest in human HL60 cells assessed as decrease in accumulation at S phase at 0 to 30 uM for 24 hrs by flow cytometry; type: functional, cell-based; method in brief: as §3
HeLa [8] = experiment: Induction of apoptosis in human HeLa cells assessed as increase in number of early apoptotic cells for 24 and 48 hrs by annexin-V/propidium-iodide staining based flow cytometry; type: functional, cell-based; method in brief: as §4
HeLa [9] = experiment: Induction of apoptosis in human HeLa cells assessed as increase in number of late apoptotic cells for 24 and 48 hrs by annexin-V/propidium-iodide staining based flow cytometry; type: functional, cell-based; method in brief: as §4
HeLa [10] = experiment: Induction of apoptosis in human HeLa cells assessed as increase in number of early apoptotic cells at 1 and 10 uM hrs by annexin-V/propidium-iodide staining based flow cytometry; type: functional, cell-based; settings: TDE = time-dependent effect; method in brief: as §4
HL-60 [11] = experiment: Induction of apoptosis in human HL60 cells assessed as increase in number of late apoptotic cells at 1 and 10 uM by annexin-V/propidium-iodide staining based flow cytometry; type: functional, cell-based; settings: TDE = time-dependent effect; method in brief: as §4
HL-60 [12] = experiment: Cell cycle arrest in human HL60 cells assessed as increase in accumulation at G2/M phase at 10 uM for 24 hrs by flow cytometry; type: functional; settings: in the assay text read “at 15 to 30 uM” for “at 10 uM”; method in brief: as §3
HL-60 [13] = experiment: Induction of apoptosis in human HL60 cells assessed as increase in number of late apoptotic cells for 24 and 48 hrs by annexin-V/propidium-iodide staining based flow cytometry; type: functional, cell-based; method in brief: as §4
HL-60 [14] = experiment: Induction of apoptosis in human HL60 cells assessed as increase in number of early apoptotic cells for 24 and 48 hrs by annexin-V/propidium-iodide staining based flow cytometry; type: functional, cell-based; method in brief: as §4
HeLa [15] = experiment: Cell cycle arrest in human HeLa cells assessed as decrease in accumulation at G1 phase at 0 to 30 uM for 24 hrs by flow cytometry; type: functional, cell-based; method in brief: as §3
HL-60 [16] = experiment: Induction of apoptosis in human HL60 cells assessed as increase in cleaved PARP level at 1 to 10 uM after 24 to 48 hrs by western blot analysis; type: functional, cell-based
Method in brief: (§5)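 Western blot on HL-60 cells exposed for the indicated times. Lysates were cleared at 15000 × g, 4 °C; 20 µg protein was run on 7.5–15% SDS-PAGE and transferred to PVDF. Blocking in 5% BSA for 2 h, then caspase-3 and PARP antibodies overnight at 4 °C and peroxidase secondary for 60 min. ECL detection; β-actin reprobe as loading control.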

HeLa [17] = experiment: Cell cycle arrest in human HeLa cells assessed as increase in accumulation at G2/M phase for 24 hrs by flow cytometry; type: functional, cell-based; method in brief: as §3
HL-60 [18] = experiment: Cell cycle arrest in human HL60 cells assessed as decrease in accumulation at G1 phase at 0 to 30 uM for 24 hrs by flow cytometry; type: functional, cell-based; method in brief: as §3
HeLa [19] = experiment: Induction of apoptosis in human HeLa cells assessed as increase in number of late apoptotic cells at 1 and 10 uM hrs by annexin-V/propidium-iodide staining based flow cytometry; type: functional, cell-based; settings: TDE = time-dependent effect; method in brief: as §4
Tubulin (Bos taurus) [20] = biological target: T1, Tubulin (Bos taurus); experiment: Displacement of [3H]colchicine from bovine brain tubulin at 5 uM after 10 mins by liquid scintillation counting; method in brief: as §2
HeLa [21] = experiment: Cell cycle arrest in human HeLa cells assessed as decrease in accumulation at S phase at 0 to 30 uM for 24 hrs by flow cytometry; type: functional, cell-based; method in brief: as §3
HL-60 [22] = experiment: Induction of apoptosis in human HL60 cells assessed as increase in cleaved caspase-3 level at 1 to 10 uM after 24 to 48 hrs by western blot analysis; type: functional, cell-based; method in brief: as §5

Structure (SMILES): COc1ccc(CNC(=O)/C=C/c2c[nH]c3ccccc23)cc1OC
IC50 (MCF7): > 100 µM
IC50 (HL-60 [1]): > 100 µM
IC50 (Tubulin): > 40 µM
IC50 (HeLa [2]): > 100 µM
IC50 (Raji): > 100 µM
IC50 (MDA-MB-231): > 100 µM
inhibition (Tubulin (Bos taurus) [3]): 13%

Structure (SMILES): COc1ccc(OC)c(CNC(=O)/C=C/c2c[nH]c3ccccc23)c1
IC50 (MCF7): > 100 µM
IC50 (HL-60 [1]): > 100 µM
IC50 (Tubulin): > 40 µM
IC50 (HeLa [2]): > 100 µM
IC50 (Raji): > 100 µM
IC50 (MDA-MB-231): > 100 µM
inhibition (Tubulin (Bos taurus) [3]): 23%

Structure (SMILES): COc1ccc(CNC(=O)/C=C/c2c[nH]c3ccccc23)c(OC)c1
IC50 (MCF7): > 100 µM
IC50 (HL-60 [1]): > 100 µM
IC50 (Tubulin): > 40 µM
IC50 (HeLa [2]): > 100 µM
IC50 (Raji): > 100 µM
IC50 (MDA-MB-231): > 100 µM

Structure (SMILES): COc1cccc(CNC(=O)/C=C/c2c[nH]c3ccccc23)c1OC
IC50 (MCF7): > 100 µM
IC50 (HL-60 [1]): > 100 µM
IC50 (Tubulin): > 40 µM
IC50 (HeLa [2]): 36.5 µM
IC50 (Raji): > 100 µM
IC50 (MDA-MB-231): > 100 µM
inhibition (Tubulin (Bos taurus) [3]): 12%

Structure (SMILES): COc1cc(CNC(=O)/C=C/c2c[nH]c3ccccc23)ccc1O
IC50 (MCF7): > 100 µM
IC50 (HL-60 [1]): > 100 µM
IC50 (Tubulin): > 40 µM
IC50 (HeLa [2]): > 100 µM
IC50 (Raji): 33.1 µM
IC50 (MDA-MB-231): > 100 µM
inhibition (Tubulin (Bos taurus) [3]): 14%

More lines, main results first:

IC50 (MCF7): > 100 µM
IC50 (HL-60 [1]): 6.2 µM
IC50 (Tubulin): > 40 µM
IC50 (HeLa [2]): 31.4 µM
IC50 (Raji): 10.3 µM
IC50 (MDA-MB-231): > 100 µM
inhibition (Tubulin (Bos taurus) [3]): 11%
Structure (SMILES): COc1ccc(NC(=O)/C=C/c2c[nH]c3ccccc23)cc1OC

IC50 (MCF7): > 100 µM
IC50 (HL-60 [1]): 10.1 µM
IC50 (Tubulin): > 40 µM
IC50 (HeLa [2]): > 100 µM
IC50 (Raji): 22.9 µM
IC50 (MDA-MB-231): > 100 µM
inhibition (Tubulin (Bos taurus) [3]): 15%
Structure (SMILES): COc1ccc(OC)c(NC(=O)/C=C/c2c[nH]c3ccccc23)c1

IC50 (MCF7): > 100 µM
IC50 (HL-60 [1]): 7.1 µM
IC50 (Tubulin): > 40 µM
IC50 (HeLa [2]): > 100 µM
IC50 (Raji): 9.3 µM
IC50 (MDA-MB-231): > 100 µM
inhibition (Tubulin (Bos taurus) [3]): 26%
Structure (SMILES): COc1cc(NC(=O)/C=C/c2c[nH]c3ccccc23)cc(OC)c1

IC50 (MCF7): 36.3 µM
IC50 (HL-60 [1]): 5.1 µM
IC50 (Tubulin): 17 µM
IC50 (HeLa [2]): 23.7 µM
IC50 (Raji): 9.5 µM
inhibition (Tubulin (Bos taurus) [20]): 11%
IC50 (MDA-MB-231): > 100 µM
inhibition (Tubulin (Bos taurus) [3]): 50%
Structure (SMILES): COc1cc(NC(=O)/C=C/c2c[nH]c3ccccc23)cc(OC)c1OC
Activity (HL-60 [4]): Dose-dependent effect
Activity (HL-60 [5]): tde
Activity (HeLa [6]): > 80%
Activity (HL-60 [7]): Active
Activity (HeLa [8]): Dose-dependent effect
Activity (HeLa [9]): Dose-dependent effect
Activity (HeLa [10]): tde
Activity (HL-60 [11]): tde
Activity (HL-60 [12]): 60%
Activity (HL-60 [13]): Dose-dependent effect
Activity (HL-60 [14]): Dose-dependent effect
Activity (HeLa [15]): Active
Activity (HL-60 [16]): Active
Activity (HeLa [17]): Dose-dependent effect
Activity (HL-60 [18]): Active
Activity (HeLa [19]): tde
Activity (HeLa [21]): Active
Activity (HL-60 [22]): Active

IC50 (MCF7): > 100 µM
IC50 (HL-60 [1]): 17.8 µM
IC50 (Tubulin): > 40 µM
IC50 (HeLa [2]): > 100 µM
IC50 (Raji): 22.6 µM
IC50 (MDA-MB-231): > 100 µM
inhibition (Tubulin (Bos taurus) [3]): 13%
Structure (SMILES): COc1ccc(NC(=O)/C=C/c2c[nH]c3ccccc23)c(OC)c1

IC50 (MCF7): > 100 µM
IC50 (HL-60 [1]): > 100 µM
IC50 (Tubulin): > 40 µM
IC50 (HeLa [2]): > 100 µM
IC50 (Raji): > 100 µM
IC50 (MDA-MB-231): > 100 µM
inhibition (Tubulin (Bos taurus) [3]): 11%
Structure (SMILES): COc1cc(OC)c(NC(=O)/C=C/c2c[nH]c3ccccc23)c(OC)c1
